Source: ChEMBL document CHEMBL1123250, “Chloroalanyl antibiotic peptides: antagonism of their antimicrobial effects by L-alanine and L-alanyl peptides in gram-negative bacteria” (1986)
≈ marks a conversion by molar mass, not a printed value.

Key:
Streptococcus agalactiae = test: Compound was tested for antibacterial activity against Streptococcus agalactiae; type: functional
Summary of the method: (§1)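 Inoculum made from colonies grown overnight on chocolate or blood agar, resuspended in liquid medium to 10' cfu/mL. Applied by Steers replicator to serial 2-fold peptide dilutions. Incubated overnight at 37 °C under 7% CO2. MIC = lowest concentration giving fewer than 10 colonies at 16-18 h.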

[1] = test system: Staphylococcus epidermidis; test: Compound was tested for antibacterial activity against Staphylococcus epidermidis; type: functional
Summary of the method: (§2)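 Agar dilution MIC on defined peptide susceptibility agar. Inoculum made by growing overnight in liquid peptide susceptibility medium, then diluting to about 1 × 10^7 cfu/mL. Applied by Steers replicator to plates carrying serial 2-fold peptide dilutions. Incubated overnight at 37 °C. MIC = lowest concentration allowing growth of fewer than 10 colonies after 16-18 h.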

Shigella flexneri = test: Compound was tested for antibacterial activity against Shigella flexneri; type: functional; summary of the method: as §2
Streptococcus pyogenes = test: Compound was tested for antibacterial activity against Streptococcus pyogenes; type: functional; summary of the method: as §1
Enterococcus faecalis = test: Compound was tested for antibacterial activity against Streptococcus faecalis; type: functional; summary of the method: as §2
Haemophilus influenzae = test: Compound was tested for antibacterial activity against Hemophilus influenzae; type: functional; summary of the method: as §1
Staphylococcus aureus = test: Compound was tested for antibacterial activity against Staphylococcus aureus; type: functional; summary of the method: as §2
Escherichia coli [2] = test: Compound was tested for antibacterial activity against Escherichia coli; type: functional; summary of the method: as §2
Morganella morganii = test: Compound was tested for antibacterial activity against Morganella morganii; type: functional; summary of the method: as §2
Proteus mirabilis = test: Compound was tested for antibacterial activity against Proteus mirabilis; type: functional; summary of the method: as §2
Enterobacter cloacae = test: Compound was tested for antibacterial activity against Enterobacter cloacae; type: functional; summary of the method: as §2
Escherichia coli [3] = test: Compound was tested for enzyme activity against transaminase B; per mg protein
Summary of the method: (§3)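 Homogenates of E. coli JSR-0 taken 30 min after agent addition at ~100 Klett units (Davis-Mingioli medium with Met/Pro, Leu/Ile/Val, and in some cultures sucrose or L-Ala). Valine→α-ketoisovalerate transamination read in Tris-HCl pH 7.8 with pyridoxal phosphate and α-ketoglutarate at 37 °C. Timed aliquots derivatized with 2,4-dinitrophenylhydrazine; hydrazone read at 430 nm against a standard curve.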

[4] = target: Alanine racemase, biosynthetic (Escherichia coli K-12) (UniProt P0A6B4); test: Compound was tested for enzyme activity against alanine racemase; per mg protein
Sequence of Alanine racemase, biosynthetic (Escherichia coli K-12) (P0A6B4 whole entry): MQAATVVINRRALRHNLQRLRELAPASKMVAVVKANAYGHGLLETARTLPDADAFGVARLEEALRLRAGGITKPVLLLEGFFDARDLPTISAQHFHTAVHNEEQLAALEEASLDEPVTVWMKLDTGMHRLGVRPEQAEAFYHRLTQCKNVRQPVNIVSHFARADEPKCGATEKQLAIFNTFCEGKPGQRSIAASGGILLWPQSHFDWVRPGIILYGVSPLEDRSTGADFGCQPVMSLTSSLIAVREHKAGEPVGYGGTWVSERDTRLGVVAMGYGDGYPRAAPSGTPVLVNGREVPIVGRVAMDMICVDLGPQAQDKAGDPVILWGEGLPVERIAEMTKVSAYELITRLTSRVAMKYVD
Summary of the method: (§4)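 E. coli JSR-0 grown at 37 °C in Davis-Mingioli medium with Met/Pro (50 µg/mL) and Leu/Ile/Val (100 µg/mL). Some cultures had 5% sucrose or 500 µg/mL L-Ala. Agent added at ~100 Klett units; cells harvested after 30 min, washed and sonicated. Racemase read D→L in the supernatant, coupled to L-alanine dehydrogenase (NADH, 340 nm): 10 mM D-Ala, 5 mM NAD+, CHES pH 9.0, 37 °C.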

[5] = target: Alanine racemase, biosynthetic (Escherichia coli K-12) (UniProt P0A6B4); test: Compound was tested for enzyme activity against alanine racemase; per mg of protein; summary of the method: as §4
Escherichia coli [6] = test: Compound was tested for enzyme activity against transaminase B; per mg of protein; summary of the method: as §3

SMILES	MIC (Streptococcus agalactiae) [µg/mL]	MIC [1] [µg/mL]	MIC (Shigella flexneri) [µg/mL]	MIC (Streptococcus pyogenes) [µg/mL]	MIC (Enterococcus faecalis) [µg/mL]	MIC (Haemophilus influenzae) [µg/mL]	MIC (Staphylococcus aureus) [µg/mL]	MIC (Escherichia coli [2]) [µg/mL]	MIC (Morganella morganii) [µg/mL]	MIC (Proteus mirabilis) [µg/mL]	MIC (Enterobacter cloacae) [µg/mL]	specific activity (Escherichia coli [3]) [µmol/min/mg]	specific activity [4] [µmol/min/mg]	specific activity [5] [µmol/min/mg]	specific activity (Escherichia coli [6]) [µmol/min/mg]
C[C@H](N)C(=O)N[C@@H](C)C(=O)N[C@@H](CCl)C(=O)O	12.5 (≈ 47 µM)	0.025 (≈ 0.0941 µM)	> 100	0.2 (≈ 0.753 µM)	> 100	> 100	0.025 (≈ 0.0941 µM)	> 100							
CSCC[C@H](N)C(=O)N[C@@H](CCl)C(=O)O				1.56 (≈ 6.12 µM)					50 (≈ 196 µM)	50 (≈ 196 µM)					
CC(C)C[C@H](N)C(=O)N[C@@H](CCl)C(=O)O	1.56 (≈ 6.59 µM)	0.0125 (≈ 0.0528 µM)	50 (≈ 211 µM)	< 0.1	< 0.1	6.25 (≈ 26.4 µM)	0.025 (≈ 0.106 µM)	3.12 (≈ 13.2 µM)		25 (≈ 106 µM)					
CSCC[C@H](N)C(=O)N[C@@H](C)C(=O)N[C@@H](CCl)C(=O)O	< 0.1	0.025 (≈ 0.0767 µM)	> 100	25 (≈ 76.7 µM)	6.25 (≈ 19.2 µM)	> 100	0.05 (≈ 0.153 µM)	> 100	> 100	> 100	> 100				
CC[C@H](N)C(=O)N[C@@H](CCl)C(=O)O	< 0.1	0.025 (≈ 0.12 µM)	1.56 (≈ 7.48 µM)	12.5 (≈ 59.9 µM)	6.25 (≈ 30 µM)	< 0.1	0.025 (≈ 0.12 µM)	1.56 (≈ 7.48 µM)	50 (≈ 240 µM)	> 100	25 (≈ 120 µM)				
O=C(N[C@H](CO)[C@H](O)c1ccc([N+](=O)[O-])cc1)C(Cl)Cl												0.0541	0.0176		
CCC[C@H](N)C(=O)N[C@@H](CCl)C(=O)O							0.25 (≈ 1.12 µM)								
CN[C@@H](C)C(=O)N[C@@H](CCl)C(=O)O	6.25 (≈ 30 µM)	3.12 (≈ 15 µM)	100 (≈ 479 µM)		100 (≈ 479 µM)	12.5 (≈ 59.9 µM)	0.39 (≈ 1.87 µM)	6.25 (≈ 30 µM)		> 100					
NCC(=O)N[C@@H](CCl)C(=O)O	0.39 (≈ 2.16 µM)	0.05 (≈ 0.277 µM)	1.56 (≈ 8.64 µM)	0.05 (≈ 0.277 µM)	> 100	0.2 (≈ 1.11 µM)	0.025 (≈ 0.138 µM)	3.12 (≈ 17.3 µM)	> 100	> 100	1.56 (≈ 8.64 µM)				
NC(=O)CC[C@H](N)C(=O)N[C@@H](CCl)C(=O)O	0.78 (≈ 3.1 µM)	0.05 (≈ 0.199 µM)	> 100	< 0.1	0.78 (≈ 3.1 µM)	> 100	0.05 (≈ 0.199 µM)	1.56 (≈ 6.2 µM)		> 100					
CC(C)[C@H](N)C(=O)N[C@@H](C)C(=O)N[C@@H](CCl)C(=O)O	3.12 (≈ 10.6 µM)	0.025 (≈ 0.0851 µM)	> 100	0.1 (≈ 0.34 µM)	> 100	> 100	0.05 (≈ 0.17 µM)	> 100							
O=C(O)[C@H](CCl)NC(=O)[C@@H]1CCCN1	12.5 (≈ 56.6 µM)	1.56 (≈ 7.07 µM)	> 100	6.25 (≈ 28.3 µM)	< 0.1	25 (≈ 113 µM)	0.39 (≈ 1.77 µM)	6.25 (≈ 28.3 µM)		> 100					
CC(C)[C@H](N)C(=O)N[C@@H](CCl)C(=O)O	1.56 (≈ 7.01 µM)	< 0.0125	> 100	< 0.1	< 0.1	12.5 (≈ 56.1 µM)	0.025 (≈ 0.112 µM)	1.56 (≈ 7.01 µM)		100 (≈ 449 µM)					
CCCC[C@H](N)C(=O)N[C@@H](CCl)C(=O)O	< 0.1	0.0125 (≈ 0.0528 µM)	3.12 (≈ 13.2 µM)	25 (≈ 106 µM)	3.12 (≈ 13.2 µM)	25 (≈ 106 µM)	0.0125 (≈ 0.0528 µM)	3.12 (≈ 13.2 µM)	> 100	> 100	6.25 (≈ 26.4 µM)				
N[C@@H](CCl)C(=O)N[C@@H](CCl)C(=O)N[C@@H](CCl)C(=O)O	0.78 (≈ 2.33 µM)	0.1 (≈ 0.299 µM)	6.25 (≈ 18.7 µM)	0.39 (≈ 1.17 µM)	< 0.1	6.25 (≈ 18.7 µM)	0.2 (≈ 0.598 µM)	25 (≈ 74.7 µM)							
N[C@@H](Cc1ccccc1)C(=O)N[C@@H](CCl)C(=O)O	6.25 (≈ 23.1 µM)	0.05 (≈ 0.185 µM)	100 (≈ 369 µM)	< 0.1	0.39 (≈ 1.44 µM)	12.5 (≈ 46.2 µM)	0.05 (≈ 0.185 µM)	25 (≈ 92.3 µM)		100 (≈ 369 µM)					
CSCC[C@H](N)C(=O)N[C@@H](CCl)C(=O)N[C@@H](CCl)C(=O)O	< 0.1	0.0125 (≈ 0.0347 µM)	12.5 (≈ 34.7 µM)	6.25 (≈ 17.3 µM)	0.05 (≈ 0.139 µM)	0.39 (≈ 1.08 µM)	0.025 (≈ 0.0694 µM)	1.56 (≈ 4.33 µM)	> 100	> 100	> 100				
NCCC(=O)N[C@@H](CCl)C(=O)O	> 100	6.25 (≈ 32.1 µM)	> 100		> 100	> 100	0.78 (≈ 4.01 µM)	> 100		> 100					
CC[C@H](C)[C@H](N)C(=O)N[C@@H](CCl)C(=O)O	3.12 (≈ 13.2 µM)	0.05 (≈ 0.211 µM)	25 (≈ 106 µM)	< 0.1	< 0.1	6.25 (≈ 26.4 µM)	0.025 (≈ 0.106 µM)	3.12 (≈ 13.2 µM)		12.5 (≈ 52.8 µM)					
C[C@H](N)C(=O)N[C@@H](CCl)C(=O)O		0.0125 (≈ 0.0642 µM)												0.0117	0
